Measurements taken from ChEMBL document CHEMBL1145439, “Fluorine-18-labeled benzamide analogues for imaging the sigma2 receptor status of solid tumors with positron emission tomography” (J Med Chem, 2007).

Tests used:
[1] = test system: Muscle tissue; test: Biodistribution in muscle of mouse EMT6 tumor bearing BALB/c mouse at 10 to 20 uCi after 120 mins; type: ADME, organism-based; details: in vivo, 2 h
Method in brief: (§1)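 EMT-6 cells (5×10^5 in 100 µL PBS) implanted s.c. in scapular region of female Balb/c mice (~2 months, 17-22 g); studied 7-10 days later at ~0.2 cm3 tumor. 18F tracer 10-20 µCi in 100-150 µL saline via tail vein; ≥4 mice per time point; tissue removed at sacrifice, weighed, gamma-counted; %ID/g calculated.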

[2] = test system: Kidney; test: Biodistribution in kidney of mouse EMT6 tumor bearing BALB/c mouse at 10 to 20 uCi after 60 mins; type: ADME, organism-based; details: in vivo, 1 h; method in brief: as §1
[3] = Tumor to muscle ratio of the drug in mouse EMT6 tumor bearing BALB/c mouse at 10 to 20 uCi after 2 hrs; type: ADME, tissue-based, Muscle tissue
Method in brief: (§2)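 Tumor-bearing female Balb/c mice (EMT-6 s.c. allograft, ~0.2 cm3) given 10-20 µCi 18F tracer in saline i.v. via tail vein; ≥4 per group; killed 120 min later. Tissues weighed and gamma-counted; ratio = tumor %ID/g divided by that organ's %ID/g.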

[4] = test system: Liver; test: Biodistribution in liver of mouse EMT6 tumor bearing BALB/c mouse at 10 to 20 uCi after 30 mins; type: ADME, organism-based; details: in vivo, 0.5 h; method in brief: as §1
[5] = test system: Blood; test: Biodistribution in blood of mouse EMT6 tumor bearing BALB/c mouse at 10 to 20 uCi after 5 mins; type: ADME, organism-based; details: in vivo; method in brief: as §1
[6] = test system: Lung; test: Biodistribution in lung of mouse EMT6 tumor bearing BALB/c mouse at 10 to 20 uCi after 60 mins; type: ADME, organism-based; details: in vivo, 1 h; method in brief: as §1
[7] = test system: Lung; test: Biodistribution in lung of mouse EMT6 tumor bearing BALB/c mouse at 10 to 20 uCi after 120 mins; type: ADME, organism-based; details: in vivo, 2 h; method in brief: as §1
[8] = Decrease in tumor to muscle ratio of the drug in mouse EMT6 tumor bearing BALB/c mouse after 1 hr in presence of YUN-143; type: ADME; design: scale not given: the % may be the effect or the level left
Method in brief: (§3)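 Blocking: 18F tracer coinjected i.v. with 1 mg/kg cold YUN-143 (σ1/σ2 ligand) into EMT-6 tumor-bearing female Balb/c mice; sacrificed at 60 min; tumor/muscle and tumor/fat ratios from %ID/g of gamma-counted tissues.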

[9] = test system: Liver; test: Biodistribution in liver of mouse EMT6 tumor bearing BALB/c mouse at 10 to 20 uCi after 5 mins; type: ADME, organism-based; details: in vivo; method in brief: as §1
[10] = test system: Lung; test: Biodistribution in lung of mouse EMT6 tumor bearing BALB/c mouse at 10 to 20 uCi after 30 mins; type: ADME, organism-based; details: in vivo, 0.5 h; method in brief: as §1
[11] = test system: Kidney; test: Biodistribution in kidney of mouse EMT6 tumor bearing BALB/c mouse at 10 to 20 uCi after 120 mins; type: ADME, organism-based; details: in vivo, 2 h; method in brief: as §1
[12] = test system: Blood; test: Biodistribution in blood of mouse EMT6 tumor bearing BALB/c mouse at 10 to 20 uCi after 30 mins; type: ADME, organism-based; details: in vivo, 0.5 h; method in brief: as §1
[13] = test system: Heart; test: Biodistribution in heart of mouse EMT6 tumor bearing BALB/c mouse at 10 to 20 uCi after 30 mins; type: ADME, organism-based; details: in vivo, 0.5 h; method in brief: as §1
[14] = test system: Bone; test: Biodistribution in bone of mouse EMT6 tumor bearing BALB/c mouse at 10 to 20 uCi after 5 mins; type: ADME, organism-based, Bone element; details: in vivo; method in brief: as §1
[15] = test system: Muscle tissue; test: Biodistribution in muscle of mouse EMT6 tumor bearing BALB/c mouse at 10 to 20 uCi after 30 mins; type: ADME, organism-based; details: in vivo, 0.5 h; method in brief: as §1
[16] = test system: Bone; test: Biodistribution in bone of mouse EMT6 tumor bearing BALB/c mouse at 10 to 20 uCi after 120 mins; type: ADME, organism-based, Bone element; details: in vivo, 2 h; method in brief: as §1
[17] = test system: Adipose tissue; test: Biodistribution in fat of mouse EMT6 tumor bearing BALB/c mouse at 10 to 20 uCi after 60 mins; type: ADME, organism-based; details: in vivo, 1 h; method in brief: as §1
[18] = test system: Brain; test: Biodistribution in brain of EMT6 tumor bearing BALB/c mouse at 10 to 20 uCi after 60 mins; type: ADME, organism-based; details: in vivo, 1 h; method in brief: as §1
[19] = test system: Liver; test: Biodistribution in liver of mouse EMT6 tumor bearing BALB/c mouse at 10 to 20 uCi after 60 mins; type: ADME, organism-based; details: in vivo, 1 h; method in brief: as §1
[20] = test system: EMT6; test: Biodistribution in tumor of mouse EMT6 tumor bearing BALB/c mouse at 10 to 20 uCi after 5 mins; type: ADME, organism-based; details: emt6, 5 min; method in brief: as §1
[21] = test system: EMT6; test: Biodistribution in tumor of mouse EMT6 tumor bearing BALB/c mouse at 10 to 20 uCi after 120 mins; type: ADME, organism-based; details: emt6, 2 h; method in brief: as §1
[22] = Decrease in tumor to fat ratio of the drug in mouse EMT6 tumor bearing BALB/c mouse after 1 hr in presence of YUN-143; type: ADME; design: scale not given: the % may be the effect or the level left; method in brief: as §3
[23] = test system: Adipose tissue; test: Biodistribution in fat of mouse EMT6 tumor bearing BALB/c mouse at 10 to 20 uCi after 120 mins; type: ADME, organism-based; details: in vivo, 2 h; method in brief: as §1
[24] = test system: Kidney; test: Biodistribution in kidney of mouse EMT6 tumor bearing BALB/c mouse at 10 to 20 uCi after 30 mins; type: ADME, organism-based; details: in vivo, 0.5 h; method in brief: as §1
[25] = test system: EMT6; test: Biodistribution in tumor of mouse EMT6 tumor bearing BALB/c mouse at 10 to 20 uCi after 60 mins; type: ADME, organism-based; details: emt6, 1 h; method in brief: as §1
[26] = test system: Bone; test: Biodistribution in bone of mouse EMT6 tumor bearing BALB/c mouse at 10 to 20 uCi after 60 mins; type: ADME, organism-based, Bone element; details: in vivo, 1 h; method in brief: as §1
[27] = test system: Adipose tissue; test: Biodistribution in fat of mouse EMT6 tumor bearing BALB/c mouse at 10 to 20 uCi after 5 mins; type: ADME, organism-based; details: in vivo; method in brief: as §1
[28] = test system: Heart; test: Biodistribution in heart of mouse EMT6 tumor bearing BALB/c mouse at 10 to 20 uCi after 5 mins; type: ADME, organism-based; details: in vivo; method in brief: as §1
[29] = test system: Adipose tissue; test: Biodistribution in fat of mouse EMT6 tumor bearing BALB/c mouse at 10 to 20 uCi after 30 mins; type: ADME, organism-based; details: in vivo, 0.5 h; method in brief: as §1
[30] = test system: Brain; test: Biodistribution in brain of EMT6 tumor bearing BALB/c mouse at 10 to 20 uCi after 30 mins; type: ADME, organism-based; details: in vivo, 0.5 h; method in brief: as §1
[31] = test system: EMT6; test: Biodistribution in tumor of EMT6 tumor bearing BALB/c mouse 10 to 20 uCi after 30 mins; type: ADME, organism-based; details: emt6, 0.5 h; method in brief: as §1
[32] = test system: Muscle tissue; test: Biodistribution in muscle of mouse EMT6 tumor bearing BALB/c mouse at 10 to 20 uCi after 60 mins; type: ADME, organism-based; details: in vivo, 1 h; method in brief: as §1
[33] = test system: Blood; test: Biodistribution in blood of mouse EMT6 tumor bearing BALB/c mouse at 10 to 20 uCi after 60 mins; type: ADME, organism-based; details: in vivo, 1 h; method in brief: as §1
[34] = test system: Brain; test: Biodistribution in brain of mouse EMT6 tumor bearing BALB/c mouse at 10 to 20 uCi after 120 mins; type: ADME, organism-based; details: in vivo, 2 h; method in brief: as §1
[35] = test system: Brain; test: Biodistribution in brain of EMT6 tumor bearing BALB/c mouse at 10 to 20 uCi after 5 mins; type: ADME, organism-based; details: in vivo; method in brief: as §1
[36] = test system: Heart; test: Biodistribution in heart of mouse EMT6 tumor bearing BALB/c mouse at 10 to 20 uCi after 60 mins; type: ADME, organism-based; details: in vivo, 1 h; method in brief: as §1
[37] = test system: Blood; test: Biodistribution in blood of mouse EMT6 tumor bearing BALB/c mouse at 10 to 20 uCi after 120 mins; type: ADME, organism-based; details: in vivo, 2 h; method in brief: as §1
[38] = test system: Kidney; test: Biodistribution in kidney of mouse EMT6 tumor bearing BALB/c mouse at 10 to 20 uCi after 5 mins; type: ADME, organism-based; details: in vivo; method in brief: as §1
[39] = test system: Bone; test: Biodistribution in bone of mouse EMT6 tumor bearing BALB/c mouse at 10 to 20 uCi after 30 mins; type: ADME, organism-based, Bone element; details: in vivo, 0.5 h; method in brief: as §1
[40] = Tumor to fat ratio of the drug in mouse EMT6 tumor bearing BALB/c mouse at 10 to 20 uCi after 2 hrs; type: ADME; method in brief: as §2
[41] = test system: Heart; test: Biodistribution in heart of EMT6 tumor bearing BALB/c mouse at 10 to 20 uCi after 120 mins; type: ADME, organism-based; details: in vivo, 2 h; method in brief: as §1
[42] = test system: Muscle tissue; test: Biodistribution in muscle of EMT6 tumor bearing BALB/c mouse at 10 to 20 uCi after 5 mins; type: ADME, organism-based; details: in vivo; method in brief: as §1
[43] = test system: Lung; test: Biodistribution in lung of mouse EMT6 tumor bearing BALB/c mouse at 10 to 20 uCi after 5 mins; type: ADME, organism-based; details: in vivo; method in brief: as §1
[44] = test system: Liver; test: Biodistribution in liver of mouse EMT6 tumor bearing BALB/c mouse at 10 to 20 uCi after 120 mins; type: ADME, organism-based; details: in vivo, 2 h; method in brief: as §1

Drug uptake [1]: 0.15 % ID/g
Drug uptake [2]: 3.5 % ID/g
Ratio [3]: 8
Drug uptake [4]: 10.73 % ID/g
Drug uptake [5]: 1.82 % ID/g
Drug uptake [6]: 1.51 % ID/g
Drug uptake [7]: 0.74 % ID/g
Activity [8]: 50%
Drug uptake [9]: 15.21 % ID/g
Drug uptake [10]: 3.75 % ID/g
Drug uptake [11]: 1.34 % ID/g
Drug uptake [12]: 1.23 % ID/g
Drug uptake [13]: 1.54 % ID/g
Drug uptake [14]: 2.23 % ID/g
Drug uptake [15]: 0.73 % ID/g
Drug uptake [16]: 0.59 % ID/g
Drug uptake [17]: 0.47 % ID/g
Drug uptake [18]: 0.14 % ID/g
Drug uptake [19]: 5.57 % ID/g
Drug uptake [20]: 3.05 % ID/g
Drug uptake [21]: 1.15 % ID/g
Activity [22]: 50%
Drug uptake [23]: 0.17 % ID/g
Drug uptake [24]: 7.73 % ID/g
Drug uptake [25]: 2.15 % ID/g
Drug uptake [26]: 0.93 % ID/g
Drug uptake [27]: 4.13 % ID/g
Drug uptake [28]: 5.6 % ID/g
Drug uptake [29]: 1.36 % ID/g
Drug uptake [30]: 0.27 % ID/g
Drug uptake [31]: 3.11 % ID/g
Drug uptake [32]: 0.4 % ID/g
Drug uptake [33]: 0.65 % ID/g
Drug uptake [34]: 0.08 % ID/g
Drug uptake [35]: 0.71 % ID/g
Drug uptake [36]: 0.69 % ID/g
Drug uptake [37]: 0.28 % ID/g
Drug uptake [38]: 19.98 % ID/g
Drug uptake [39]: 2.01 % ID/g
Ratio [40]: 7
Drug uptake [41]: 0.39 % ID/g
Drug uptake [42]: 2.5 % ID/g
Drug uptake [43]: 18.47 % ID/g
Drug uptake [44]: 2.61 % ID/g
Compound: COc1cc2c(cc1OC)CN(CCCCNC(=O)c1cc(I)cc(OC)c1OCC[18F])CC2
